Results from ChEMBL document CHEMBL1153382 (J Med Chem, 2009).
pEC50, pKi: −log10 of the molar value. Activity calls are given as the source filed them. The rule behind the calls is not given here.

Key:
[1] = target: T1, 5-hydroxytryptamine receptor 2A (Homo sapiens, UniProt P28223); assay: Agonist activity at human 5HT2A receptor expressed in HEK293 cells at 10 uM assessed as calcium flux by FLIPR assay relative to serotonin; assay type: functional, cell-based
Homo sapiens = species: Homo sapiens; assay: Selectivity ratio of EC50 for human 5HT2B receptor to EC50 for human 5HT2C receptor
[2] = Selectivity ratio of Ki for human 5HT2A receptor to Ki for 5HT2C receptor
[3] = target: T2, 5-hydroxytryptamine receptor 2B (Homo sapiens, UniProt P41595); assay: Agonist activity at human 5HT2B receptor expressed in HEK293 cells at 10 uM assessed as calcium flux by FLIPR assay relative to serotonin; assay type: functional, cell-based
[4] = target: T3, 5-hydroxytryptamine receptor 2C (Homo sapiens) (UniProt P28335); assay: Agonist activity at human 5HT2C receptor expressed in HEK293 cells at 10 uM assessed as calcium flux by FLIPR assay relative to serotonin; assay type: functional, cell-based
T3 sequence (whole entry): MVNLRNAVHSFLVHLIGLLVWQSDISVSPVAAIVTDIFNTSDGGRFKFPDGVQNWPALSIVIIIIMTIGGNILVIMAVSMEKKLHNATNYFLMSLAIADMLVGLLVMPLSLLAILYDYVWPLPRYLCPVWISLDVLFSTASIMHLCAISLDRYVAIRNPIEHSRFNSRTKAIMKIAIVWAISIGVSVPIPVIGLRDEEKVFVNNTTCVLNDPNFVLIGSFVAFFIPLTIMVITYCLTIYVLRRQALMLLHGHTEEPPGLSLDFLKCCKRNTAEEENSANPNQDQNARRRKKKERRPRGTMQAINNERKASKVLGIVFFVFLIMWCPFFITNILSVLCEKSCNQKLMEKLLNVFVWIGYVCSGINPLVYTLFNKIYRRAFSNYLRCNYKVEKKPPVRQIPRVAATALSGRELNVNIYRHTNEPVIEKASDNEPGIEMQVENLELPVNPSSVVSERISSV

[5] = Selectivity ratio of Ki for human 5HT2B receptor to Ki for 5HT2C receptor
[6] = target: Serotonin 2 receptors; 5-HT2a & 5-HT2c (Homo sapiens) (UniProt P28223+P28335); assay: Selectivity ratio of EC50 for human 5HT2A receptor to EC50 for human 5HT2C receptor
[7] = target: Sodium-dependent dopamine transporter (Homo sapiens, UniProt Q01959); assay: Displacement of [3H]WIN-35428 from DAT
[8] = target: T2, 5-hydroxytryptamine receptor 2B; assay: Agonist activity at human 5HT2B receptor expressed in HEK293 cells assessed as calcium flux by FLIPR assay; assay type: functional, cell-based
[9] = target: T1, 5-hydroxytryptamine receptor 2A; assay: Displacement of [3H]ketanserin from human 5HT2A receptor
[10] = target: T4, 5-hydroxytryptamine receptor 2C (Homo sapiens, UniProt P28335); assay: Displacement of [3H]mesulergine from 5HT2C receptor
T4 sequence (P28335 whole entry): T3 sequence (whole entry)

[11] = target: T2, 5-hydroxytryptamine receptor 2B; assay: Displacement of [3H]LSD from human 5HT2B receptor
[12] = target: T1, 5-hydroxytryptamine receptor 2A; assay: Agonist activity at human 5HT2A receptor expressed in HEK293 cells assessed as calcium flux by FLIPR assay; assay type: functional, cell-based
[13] = target: Sodium-dependent serotonin transporter (Homo sapiens, UniProt P31645); assay: Displacement of [3H]citalopram from SERT
[14] = target: T4, 5-hydroxytryptamine receptor 2C; assay: (§1) Agonist activity at human 5HT2C receptor expressed in HEK293 cells assessed as calcium flux by FLIPR assay; assay type: functional, cell-based
[15] = target: Sodium-dependent noradrenaline transporter (Homo sapiens, UniProt P23975); assay: Displacement of [3H]nisoxetine from NET
Mus musculus [16] = assay: Antidepressant activity in C57BL/6J mouse assessed as decrease in immobility time at 10 mg/kg, ip administered 30 mins prior to testing measured every 1 min for 6 mins by forced swim test relative to control; assay type: functional; parameters: scale not given: the % may be the effect or the level left
Method in brief: (§2)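 Male C57BL/6J mice, 9 weeks old, housed 4 per cage on a 12 h light-dark cycle. Compound given ip in 10% DMSO in saline 30 min before testing. Each mouse was placed alone in a glass cylinder holding 12 cm of water at 23 ± 1 °C. Immobility (floating posture) was scored every 1 min over a 6 min trial and compared with vehicle.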

Mus musculus [17] = assay: Antidepressant activity in C57BL/6J mouse assessed as decrease in immobility time at 30 mg/kg, ip administered 30 mins prior to testing measured every 1 min for 6 mins by forced swim test relative to control; assay type: functional; parameters: scale not given: the % may be the effect or the level left; settings: route intraperitoneal; method in brief: as §2
Mus musculus [18] = assay: Antidepressant activity in C57BL/6J mouse assessed as decrease in immobility time at 60 mg/kg, ip administered 30 mins prior to testing measured every 1 min for 6 mins by forced swim test relative to control; assay type: functional; parameters: scale not given: the % may be the effect or the level left; settings: route intraperitoneal; method in brief: as §2
[19] = target: T3, 5-hydroxytryptamine receptor 2C (Homo sapiens); assay: as §1; assay type: functional, cell-based

T1 sequence (P28223 whole entry): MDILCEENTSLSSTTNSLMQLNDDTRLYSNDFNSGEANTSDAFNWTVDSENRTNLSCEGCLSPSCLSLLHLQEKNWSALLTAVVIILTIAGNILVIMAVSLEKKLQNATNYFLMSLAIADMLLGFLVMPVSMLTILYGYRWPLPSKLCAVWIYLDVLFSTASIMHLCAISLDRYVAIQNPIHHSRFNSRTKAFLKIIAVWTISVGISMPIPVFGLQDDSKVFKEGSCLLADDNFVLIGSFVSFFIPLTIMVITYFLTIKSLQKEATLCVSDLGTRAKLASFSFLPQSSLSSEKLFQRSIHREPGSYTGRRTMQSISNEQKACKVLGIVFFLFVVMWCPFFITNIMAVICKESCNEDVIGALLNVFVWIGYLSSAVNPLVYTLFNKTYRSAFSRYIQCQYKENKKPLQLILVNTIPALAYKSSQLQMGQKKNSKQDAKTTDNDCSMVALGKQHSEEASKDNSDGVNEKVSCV
Serotonin 2 receptors; 5-HT2a & 5-HT2c (Homo sapiens), sequence (P28223 whole entry, looked up, one chain of several): as the sequence (P28223 whole entry) above
T2 sequence (P41595 whole entry): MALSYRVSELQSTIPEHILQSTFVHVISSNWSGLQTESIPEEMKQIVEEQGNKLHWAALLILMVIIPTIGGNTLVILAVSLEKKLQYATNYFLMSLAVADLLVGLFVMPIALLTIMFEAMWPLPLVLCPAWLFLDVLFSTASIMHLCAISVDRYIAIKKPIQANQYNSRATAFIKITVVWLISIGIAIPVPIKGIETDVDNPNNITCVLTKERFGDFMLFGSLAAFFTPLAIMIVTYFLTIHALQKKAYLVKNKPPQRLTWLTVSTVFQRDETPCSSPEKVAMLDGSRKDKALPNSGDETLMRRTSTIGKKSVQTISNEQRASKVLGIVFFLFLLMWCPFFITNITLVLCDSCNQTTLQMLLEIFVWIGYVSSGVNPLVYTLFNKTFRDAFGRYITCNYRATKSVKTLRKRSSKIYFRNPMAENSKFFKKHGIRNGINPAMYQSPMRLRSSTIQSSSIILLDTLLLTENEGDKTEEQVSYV
Sodium-dependent dopamine transporter, sequence (Q01959 whole entry): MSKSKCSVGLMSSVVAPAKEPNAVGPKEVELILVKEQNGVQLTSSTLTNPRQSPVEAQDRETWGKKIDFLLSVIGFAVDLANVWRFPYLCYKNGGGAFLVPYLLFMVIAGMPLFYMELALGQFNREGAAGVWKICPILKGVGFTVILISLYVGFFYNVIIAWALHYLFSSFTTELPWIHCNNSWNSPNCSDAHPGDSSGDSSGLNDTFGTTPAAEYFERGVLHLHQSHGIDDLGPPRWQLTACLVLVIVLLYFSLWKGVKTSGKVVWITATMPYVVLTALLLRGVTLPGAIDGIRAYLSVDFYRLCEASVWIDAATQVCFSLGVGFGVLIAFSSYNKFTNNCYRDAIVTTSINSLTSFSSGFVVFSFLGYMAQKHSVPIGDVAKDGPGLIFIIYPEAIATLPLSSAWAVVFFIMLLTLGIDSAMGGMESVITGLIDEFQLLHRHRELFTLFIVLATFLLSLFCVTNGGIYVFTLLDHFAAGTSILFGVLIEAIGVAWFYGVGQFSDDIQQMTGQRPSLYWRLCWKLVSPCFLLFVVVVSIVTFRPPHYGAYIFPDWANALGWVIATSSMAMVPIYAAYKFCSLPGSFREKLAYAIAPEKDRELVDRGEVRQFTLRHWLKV
Sodium-dependent noradrenaline transporter, sequence (P23975 whole entry): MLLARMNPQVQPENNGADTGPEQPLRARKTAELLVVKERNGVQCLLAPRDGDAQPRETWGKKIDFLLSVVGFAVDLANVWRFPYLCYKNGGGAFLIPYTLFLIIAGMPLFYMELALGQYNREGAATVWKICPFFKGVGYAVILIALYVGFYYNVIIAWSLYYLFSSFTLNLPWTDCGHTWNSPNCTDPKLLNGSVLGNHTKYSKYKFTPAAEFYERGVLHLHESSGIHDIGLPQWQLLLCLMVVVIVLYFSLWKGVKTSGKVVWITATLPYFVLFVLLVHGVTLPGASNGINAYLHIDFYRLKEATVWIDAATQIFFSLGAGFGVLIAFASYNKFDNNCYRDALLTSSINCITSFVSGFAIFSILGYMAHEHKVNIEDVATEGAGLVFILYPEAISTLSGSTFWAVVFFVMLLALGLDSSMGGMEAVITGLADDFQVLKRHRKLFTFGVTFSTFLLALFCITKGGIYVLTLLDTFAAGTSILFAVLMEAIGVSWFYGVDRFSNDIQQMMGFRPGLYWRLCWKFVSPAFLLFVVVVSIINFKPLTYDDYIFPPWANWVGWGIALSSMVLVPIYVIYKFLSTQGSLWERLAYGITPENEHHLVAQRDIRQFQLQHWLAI
Sodium-dependent serotonin transporter, sequence (P31645 whole entry): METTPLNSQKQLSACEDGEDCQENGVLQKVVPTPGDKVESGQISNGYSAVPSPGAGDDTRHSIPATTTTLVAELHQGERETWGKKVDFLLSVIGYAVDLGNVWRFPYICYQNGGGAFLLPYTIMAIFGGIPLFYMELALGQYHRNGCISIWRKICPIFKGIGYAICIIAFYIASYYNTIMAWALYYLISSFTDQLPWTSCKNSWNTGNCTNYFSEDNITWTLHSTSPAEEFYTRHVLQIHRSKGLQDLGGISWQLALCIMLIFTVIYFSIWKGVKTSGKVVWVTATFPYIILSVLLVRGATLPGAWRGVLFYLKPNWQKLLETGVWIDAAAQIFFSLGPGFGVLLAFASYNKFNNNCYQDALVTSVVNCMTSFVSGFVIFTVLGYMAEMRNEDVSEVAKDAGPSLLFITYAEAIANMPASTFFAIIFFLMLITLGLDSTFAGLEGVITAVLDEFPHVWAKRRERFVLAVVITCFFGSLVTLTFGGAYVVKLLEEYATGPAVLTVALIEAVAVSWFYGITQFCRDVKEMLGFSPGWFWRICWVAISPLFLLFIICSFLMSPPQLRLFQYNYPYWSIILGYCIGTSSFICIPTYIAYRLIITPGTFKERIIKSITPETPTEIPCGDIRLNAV

SMILES | Emax [1] [%] | Ratio EC50 (Homo sapiens) | Ratio Ki [2] | Emax [3] [%] | Emax [4] [%] | Ratio Ki [5] | Ratio EC50 [6] | Activity [12] | other results
NC[C@H]1C[C@@H]1c1ccc(F)cc1 (relative stereo) | 67 | 1.9 | 11.5 | 89 | 93 | 0.37 | 47 | – | –
NC[C@H]1C[C@@H]1c1ccccc1Br | 76 | 17 | 3.7 | 102 | 116 | 0.24 | 86 | – | pKi [7]: 5.67; pEC50 [8]: 7.89; pKi [9]: 6.61; pKi [10]: 7.18; pKi [11]: 7.80; pEC50 [12]: 7.17; pKi [13]: 5.42; pEC50 [14]: 9.11; pKi [15]: 5.47
NC[C@H]1C[C@@H]1c1ccccc1 | 79 | 7.2 | – | 111 | 108 | – | 268 | – | pEC50 [8]: 7.43; pEC50 [12]: 5.86; pEC50 [14]: 8.28
C[C@H]1CNCCc2ccc(Cl)cc21 [LORCASERIN] | 26 | – | – | – | 124 | – | – | – | pKi [7]: < 5.00; pKi [15]: < 5.00
NC[C@H]1C[C@@H]1c1ccccc1C#CCCCCO (relative stereo) | < 12 | 0.88 | – | 84 | 88 | – | > 43 | inactive | pEC50 [8]: 6.69; pEC50 [14]: 6.63
Cc1cccc([C@H]2C[C@@H]2CN)c1.Cl (relative stereo) | 86 | 14 | 6.9 | 93 | 95 | 0.32 | 123 | – | Activity (Mus musculus [16]; route intraperitoneal): 28%; Activity (Mus musculus [17]): 38%; Activity (Mus musculus [18]): 38%
NC[C@H]1C[C@@H]1c1ccc(O)cc1 (relative stereo) | < 12 | – | – | < 12 | < 12 | – | – | inactive | Activity [8]: inactive; Activity [19]: inactive
NC[C@@H]1C[C@H]1c1ccccc1Br (relative stereo) [listing 1 of 2 here] | 71 | 3.7 | 5.3 | 86 | 76 | 0.18 | 73 | – | –
c1ccc(CN[C@H]2C[C@@H]2c2ccccc2)cc1 (racemic) | < 12 | – | – | -1 | < 12 | – | – | inactive | Activity [8]: inactive; Activity [19]: inactive
NC[C@@H]1C[C@H]1c1ccccc1Br (relative stereo) [listing 2 of 2 here] | – | – | – | – | – | – | – | – | pKi [7]: < 5.00; pEC50 [8]: 8.32; pKi [9]: 6.18; pKi [10]: 6.91; pKi [11]: 7.66; pEC50 [12]: 7.03; pKi [13]: 5.57; pEC50 [14]: 8.89; pKi [15]: 5.56
CN[C@H]1CC[C@@H](c2ccc(Cl)c(Cl)c2)c2ccccc21 | – | – | – | – | – | – | – | – | Activity (Mus musculus [16]): Active
CN(C)[C@H]1C[C@@H]1c1ccccc1 (racemic) | < 12 | – | – | -2 | < 12 | – | – | inactive | Activity [8]: inactive; Activity [19]: inactive
NC[C@H]1C[C@@H]1c1ccc(F)cc1Cl (relative stereo) | 91 | 7.3 | 1.2 | 97 | 100 | 0.08 | 30 | – | –
CN[C@H]1C[C@@H]1c1ccccc1 (racemic) | < 12 | – | – | 6 | < 12 | – | – | inactive | Activity [8]: inactive; Activity [19]: inactive
